According to article PMC2650427 (Bioconjugate chemistry, 2008):
Where two headings read alike, the source gives them in different places. Marks after values point to notes of the source that are not given here.

How the values were obtained:
Relaxivity = type: physicochemical; details: 100 mM phosphate buffer, pH 7.4, ambient temperature (~25 °C); saturation recovery; assessed in duplicate
[1] = calculated at 25 °C; cited from earlier work
[2] = cited from earlier work
NIH/3T3 cells = assay: MR imaging and T1 analysis of labelled cells; type: cell-based; details: 1.0 mM, 4 h, washes at 1 hour intervals, T1-weighted, 14.1 T
[3] = Determination of τm by 17O transverse relaxation rate measurements; type: physicochemical; details: variable temperature 17O NMR at 54 MHz, 15–20 mM, pH 7.40; calculated at 25 °C
[4] = In vitro cleavage by disulfide exchange with GSH; type: physicochemical; details: 1.0 mM in DPBS, 37 °C, 4 h; GSH at 4 times the contrast agent; HPLC-MS ion count
How it was run: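 Disulfide-linked Gd(III)-DTPA–octaarginine test compound was incubated with increasing GSH (0.25 to 4 equivalents) in 1.0 mM DPBS. Start times were staggered so each sample had 4 h at 37 °C before LC-MS. Separation used a C18 column (4.6 × 250 mm, 5 µm) at 1.0 mL/min with a water/MeCN gradient of 0–60% MeCN over 40 min. Total ion counts of the GSH-exchange product and of the starting material were compared.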

Compound | Relaxivity, 600 MHz (14.1 T) (Relaxivity) [mM⁻¹ s⁻¹] | τm (mean residence lifetime of coordinated water) [1] | q (number of bound water molecules) [2] | MR image intensity after leaching (NIH/3T3 cells) | τm (mean residence lifetime of coordinated water) [3] [ns] | Completeness of disulfide cleavage at 4:1 GSH [4]
O=C([O-])CN1CCN(CC(=O)[O-])CCN(CC(=O)O)CCN(CC(=O)[O-])CC1.[Gd+3] [Gd(III)-DOTA] | 2.12 | 243 ^e ns | 1.2 ^d | – | – | –
O=C([O-])CN(CCN(CC(=O)[O-])CC(=O)O)CCN(CC(=O)[O-])CC(=O)O.[Gd+3] [Gd(III)-DTPA] | 2.09 | 303 ^e ns | 1.2 ^d | – | – | –
Gd(III)-DOTA-SS-Arg8 [compound 3] | 3.52 | – | – | little loss of signal intensity | 840 | –
Gd(III)-DTPA-SS-Arg8 [compound 4] | 3.46 | – | – | little loss of signal intensity | 1327 | complete cleavage is not obtainable
